Bioassay records as filed in PubChem.
Most compounds without a hit are left out; they make up all but 3.3% or so of the library.
Jurkat viability: cytotoxicity toward Jurkat T cells, primary screen, cytotoxicity control, cell-based, Jurkat E6.1, 60K MLSMR library; 1.2% of 56,000 active; inhibition, % at 4 µM; Jurkat E6.1 viability, ATP luminescence, 48 h;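 active = inhibition above the mean inhibition of all tested compounds plus 3 SD, cut at about 28% in these data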
5HT1E antag: 5-HT1E receptor antagonists, primary screen, cell-based, HTS. 5-hydroxytryptamine receptor 1E (Homo sapiens), P28566. CHO 5-HT1E Ga15 NFAT-bla reporter, FRET, antagonist. inhibition, % at 6 µM. 0.99% of 65,000 active. AID 571, 2007;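 active = inhibition above a set limit, the mean inhibition across every tested compound plus 3 SD, cut at about 29% in these data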;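 note: signal is the 460 over 535 nm emission ratio of beta-lactamase substrate; 0% = agonist plus DMSO wells and 100% = wells without agonist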
HTR1A agonist: human 5-HT1a receptor agonists, primary screen, cell-based, CHO, Ga15 NFAT-bla reporter | 5-hydroxytryptamine receptor 1A (Homo sapiens), P08908 | CHO 5-HT1a Ga15 NFAT-bla reporter, FRET ratio; 0% basal, 100% maximal reference agonist | activation, % at 10 µM | 0.56% of 65,000 active;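 active = activation above the screen-wide mean activation plus 3 SD, cut at about 19% in these data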;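 note: 0% = DMSO wells and 100% = 5-CT at EC100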
Target sequence (P08908 whole entry, looked up): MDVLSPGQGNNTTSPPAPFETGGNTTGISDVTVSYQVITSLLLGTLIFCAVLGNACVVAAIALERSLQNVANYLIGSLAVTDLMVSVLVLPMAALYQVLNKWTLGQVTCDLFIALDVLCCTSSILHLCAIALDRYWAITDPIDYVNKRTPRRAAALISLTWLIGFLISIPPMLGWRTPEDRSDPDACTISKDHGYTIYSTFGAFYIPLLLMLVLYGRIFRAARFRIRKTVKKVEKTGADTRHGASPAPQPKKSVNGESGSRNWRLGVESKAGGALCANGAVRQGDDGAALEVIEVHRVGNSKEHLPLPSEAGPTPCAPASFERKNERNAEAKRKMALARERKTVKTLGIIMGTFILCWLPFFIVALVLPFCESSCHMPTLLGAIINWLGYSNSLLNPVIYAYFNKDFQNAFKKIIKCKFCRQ
5-HT1A blocker: human 5-HT1a receptor antagonists, primary screen, cell-based, CHO, Ga15 NFAT-bla reporter. 5-hydroxytryptamine receptor 1A (Homo sapiens), P08908. CHO 5-HT1a Ga15 NFAT-bla reporter, antagonist mode. inhibition, % at 10 µM. 0.68% of 62,000 active. AID 612, 2007;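 active = inhibition above the mean of all tested compounds plus 3 SD, cut at about 43% in these data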;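 note: receptor stimulated by 5-CT agonist at 100 nM near EC80; beta-lactamase reporter measured by ratiometric fluorescence of a cleavable substrate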
5HT1E ag: 5-HT1E receptor agonists, primary screen, cell-based, HTS; CHO 5-HT1E Ga15 NFAT-bla reporter, FRET; 0% DMSO wells, 100% control agonist wells; activation, % at 6 µM; 0.69% of 65,000 active; AID 574, 2007;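 active = activation above a set limit, the screen-wide mean activation plus 3 SD, cut at about 8.5% in these data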;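 note: 100% = positive control agonist at 1 µM giving full maximal response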
HEK293 NFkB inh: inhibitors of PMA/ionomycin-induced NF-kB reporter, primary screen, antigen receptor NF-kB inhibitor project, cell-based, HEK-293 luciferase reporter, luminescence; 0.21% of 62,000 active; AID 465, 2006; HEK-293 NF-kB luciferase reporter; inhibition, % at 3 µM;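 active = inhibition above the mean of all tested compounds plus 3 SD, cut at about 40% in these data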;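 note: 0% = stimulated DMSO wells and 100% = 10 µM reference inhibitor 5653914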
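Timing: 1 h pretreatment, 16 h stimulation, 37 °C; system: HEK-293 cells with stable firefly luciferase reporter driven by four HIV NF-kB elements; doses: 3 µM once, 0.30% DMSO; measured by: luciferase luminescence; control set: DMSO and 10 µM reference inhibitor; repeats: single test; reagent: PMA plus ionomycin mix as NF-kB-activating stimulus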
* = called active by the depositor; x = no result shown.

SMILES	Jurkat viability	5HT1E antag	HTR1A agonist	5-HT1A blocker	5HT1E ag	HEK293 NFkB inh
NC(=O)C1(N2CCCCC2)CCN(C(=O)NC2CCCCC2)CC1	-1	3	-3	1	0	9
COc1ccc(CCNc2c(N)n(Cc3ccccc3)c(=O)[nH]c2=O)cc1OC	-5	11	7	-6	0	13
Cc1cc(NC(=O)c2cc(-c3cccnc3)nc3c(C)c(C)ccc23)no1	5	3	1	8	0	0
COc1ccc(CCCc2nnc(SCC(=O)Nc3nc(C)cs3)n2C)cc1C	-1	-5	0	-5	1	7
COc1ccc2cc(CCNC(=O)c3c(-c4ccccc4Cl)noc3C)c(=O)[nH]c2c1	-14	-10	-2	0	1	9
CN(C)c1ccc(C(c2nnnn2CCOC(=O)Nc2ccc(Cl)cc2)N2CCOCC2)cc1 (stereo not drawn)	5	5	-1	18	1	10
CCOc1ccc(CCNC(=O)CN2CCN(Cc3ccccc3C)C2=O)cc1OCC	11	-2	47*	-8	-1	8
Cc1nn(Cc2c(Cl)cccc2Cl)c(C)c1NC(=O)c1cc(C(C)C)on1	45*	3	-2	6	1	44*
COc1cc(CSc2nnnn2-c2ccc(C)cc2)cc(OC)c1OC	89*	12	-1	22	0	44*
CCCCNC1C(CC)C(CCC)C(C#N)(C#N)C1(C#N)C#N (stereo not drawn)	12	37*	-6	63*	-2	17
Cc1c(/C=N/n2cnnc2)c2ccccc2n1CCOc1ccccc1	2	34*	2	-9	1	18
COc1c2ccoc2nc2c(OC)c(OCC(O)C(C)(C)O)ccc12 (stereo not drawn)	-4	-3	-5	0	0	5
c1ccc2[nH]c(CSc3ncnc4c3oc3ccccc34)nc2c1	8	38*	0	21	0	22
CCNc1nc(NCC)n2c(SCc3nc4ccccc4c(=O)[nH]3)nnc2n1	-2	53*	-3	11	-1	11
CC1CCN(c2oc(-c3ccccc3Cl)nc2C#N)CC1	x	37*	1	x	0	x
CCOc1ccccc1CN(CCc1ccc2c(c1)OCO2)Cc1ccccn1	-6	2	1	48*	-1	-2
COc1ccc2nc(NC(=O)c3cccc(OCc4c(C)noc4C)c3)sc2c1	70*	21	-1	2	0	18
CCCCCCC(=O)N(O)C1CC(=O)N(Cc2ccccc2)C1=O (stereo not drawn)	-5	30*	-7	30	-1	-4
COc1cc(Cn2c(-c3nonc3N)nc3ccccc32)ccc1C	31*	52*	-5	64*	-1	23
Cc1ccc(C2CC(c3ccc(C)cc3)n3nc(N)nc3N2)cc1 (stereo not drawn)	2	-2	-1	-12	1	6
CCOc1ccc(NC(=O)c2ccc3c(c2)N(Cc2ccc(F)cc2)C(=O)CS3=O)cc1 (stereo not drawn)	-13	-2	0	1	0	4
N#Cc1nc(COc2ccc(Cl)cc2Cl)oc1N1CCN(c2ccccc2)CC1	-6	7	0	57*	-1	0
O=C(Nc1ccc(-c2nc3ncccc3o2)cc1)c1ccc(Br)o1	-3	62*	-2	9	1	0
Cc1[nH]n(CCC#N)c(=O)c1CC(=O)N1CCN(c2ccccc2)CC1	-6	-8	-6	2	0	15
NC(=O)c1c(NC(=O)c2cccs2)sc2c1CCCCCC2	-3	-15	0	-3	11*	-34
SMILES	Jurkat viability	5HT1E antag	HTR1A agonist	5-HT1A blocker	5HT1E ag	HEK293 NFkB inh
Cc1ncc(CO)c2cc(C(N)=O)c(=Nc3ccccc3)oc12	3	-2	-1	2	0	0
COc1ccc(-c2nnc3n2N=C(c2cccc(Br)c2)CS3)cc1OC	-5	19	2	-7	0	15
Cc1cc(C)c(Cn2c(=O)n(CCCC(=O)NCc3ccco3)c(=O)c3ccccc32)c(C)c1	-4	-2	0	12	0	13
CCOC(=O)N1CCC(c2nc3ccccc3[nH]2)CC1	-2	-11	0	-7	0	5
O=C1CC(Sc2nnc(-c3ccccc3O)o2)C(=O)N1c1ccccc1 (stereo not drawn)	-4	3	-2	12	1	14
COc1ccc(CC(=O)Nc2nc(C)cs2)cc1OC	37*	18	-2	9	-1	2
Cn1c(SCc2nc3ccccc3c(=O)[nH]2)nnc1-c1ccco1	-7	-11	0	-5	0	-1
O=C1C=C(N2CCN(C3=CC(=O)CCC3)CC2)CCC1	x	-5	4	x	-2	x
Cc1cccc(OCc2nc(C)cc(=O)[nH]2)c1	x	8	2	x	0	x
Oc1c(CN2CCOCC2)cc(COCc2ccccc2)c2cccnc12	54*	43*	-1	17	1	33
COCCCNC(=O)c1ccc(CS(=O)(=O)c2ccc(OC)cc2)o1	-8	31*	0	10	-1	10
CCOC(=O)CCn1cc(F)c(=O)n(Cc2ccccc2)c1=O	5	-4	-1	7	0	0
COc1cc2c(cc1OC)C1=C(C#N)CC/C(=N\S(=O)(=O)c3ccccc3)N1CC2	-5	66*	3	5	1	10
Cc1ccc(-n2c(SCC(=O)N3CCOCC3)nnc2-c2cccnc2)cc1	-3	4	2	2	0	-2
Cc1ccc(Nc2nc(N)nc(CSc3nnc(-c4ccncc4)o3)n2)cc1	-2	-3	0	-4	0	6
CCOC(=O)N1CCN(c2c(NCc3ccccc3OC)c(=O)c2=O)CC1	1	12	-1	8	0	5
C=CCn1c(=O)c2c(C)c(C)sc2n2c(Nc3ccccc3)nnc12	-5	8	2	-10	1	8
Cc1sc2ncnc(NCCCn3ccnc3)c2c1C	5	-4	1	-24	1	2
CCC(=O)N1CCN(c2ccccc2NC(=O)COc2cc(C)ccc2C(C)C)CC1	3	3	5	58*	-1	20
COC(=O)c1cc(Br)c(=O)n(Cc2cccnc2)c1	x	13	4	x	-1	x
COC(=O)COc1ccc(S(=O)(=O)Nc2ccc(NC(C)=O)cc2)cc1C	-8	0	0	-10	0	2
Cn1cccc1Cc1nnc(SCC(=O)Nc2ccc3c(c2)OCO3)n1-c1ccc(F)cc1	2	10	-2	13	0	19
